Activity calls are given as the source filed them. No cut-off for these calls is given here.
Key:
[1] = system: MCF7; test: Antiproliferative activity against human MCF7 cells after 48 hrs by sulforhodamine B assay; type: functional, cell-based; conditions: MCF7, 48 h
[2] = system: HT-29; test: Antiproliferative activity against human HT-29 cells after 48 hrs by sulforhodamine B assay; type: functional, cell-based; conditions: HT-29, 48 h
[3] = system: M21; test: Antiproliferative activity against human M21 cells after 48 hrs by sulforhodamine B assay; type: functional, cell-based; conditions: M21, 48 h
[4] = system: M21; test: Cell cycle arrest in human M21 cells assessed as accumulation at G0/G1 phase at 5 times IC50 after 24 hrs using propidium iodide staining by flow cytometric analysis (reference value: 61%); type: functional
[5] = system: M21; test: Cell cycle arrest in human M21 cells assessed as accumulation at G2/M phase at 5 times IC50 after 24 hrs using propidium iodide staining by flow cytometric analysis (reference value: 9%); type: functional
[6] = system: M21; test: Cell cycle arrest in human M21 cells assessed as accumulation at S phase at 5 times IC50 after 24 hrs using propidium iodide staining by flow cytometric analysis (reference value: 30%); type: functional
[7] = system: MDA-MB-231; test: Displacement of N,N'-ethylenebis(iodoacetamide) from colchicine-binding site of beta-tubulin in human MDA-MB-231 cells at 1000 times IC50 preincubated for after 2 hrs before N,N'-ethylenebis(iodoacetamide) addition measured after 1.5 hrs by chemiluminescence assay; type: cell-based
Procedure, shortened: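 EBI (100 μM final) added for 1.5 h at 37 °C; controls received 0.5% DMSO. Lysates (20 μg protein) run on 10% SDS-PAGE and blotted with anti-β-tubulin (TUB 2.1). β-tubulin–EBI adduct band detected by ECL.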

[8] = system: M21; test: Disruption of cytoskeleton microtubule structure of human M21 cells at 5 times IC50 after 16 hrs by indirect immunofluorescence assay; type: functional, cell-based
Procedure, shortened: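 Fixed in 3.7% formaldehyde, permeabilized with saponin, and stained with anti-β-tubulin (TUB 2.1), Alexa-488 secondary and DAPI. Microtubule structure scored by fluorescence microscopy.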

IC50 [1] [nM]	IC50 [2] [nM]	Structure (SMILES)	IC50 [3] [nM]	Activity [4] [%]	Activity [5] [%]	Activity [6] [%]	inhibition [7]	Activity [8]
> 1000	> 1000	O=C1NCCN1c1ccc(S(=O)(=O)Oc2ccc([N+](=O)[O-])cc2)cc1	570	–	–	–	–	–
190	150	CCc1ccc(OS(=O)(=O)c2ccc(N3CCNC3=O)cc2)cc1	120	–	–	–	–	–
100	70	O=C1NCCN1c1ccc(S(=O)(=O)Oc2ccc3[nH]ccc3c2)cc1	65	19	64	17	Active	Active
270	1000	Nc1cccc(OS(=O)(=O)c2ccc(N3CCNC3=O)cc2)c1	170	–	–	–	–	–
> 1000	> 1000	O=C1NCCN1c1ccc(S(=O)(=O)Oc2ccncc2)cc1	> 1000	–	–	–	–	–
56	44	CCOc1ccc(OS(=O)(=O)c2ccc(N3CCNC3=O)cc2)cc1	39	2	75	23	–	Active
210	150	O=C1NCCN1c1ccc(S(=O)(=O)Oc2ccc(I)cc2)cc1	110	–	–	–	–	–
> 1000	720	Cc1ccc(OS(=O)(=O)c2ccc(N3CCCNC3=O)cc2)cc1	> 1000	–	–	–	–	–
47	32	Cc1cc(C)cc(OS(=O)(=O)c2ccc(N3CCNC3=O)cc2)c1	16	7	67	26	Active	Active
270	190	O=C1NCCN1c1ccc(S(=O)(=O)Oc2ccccc2[N+](=O)[O-])cc1	150	–	–	–	–	–
50	31	Cc1cccc(OS(=O)(=O)c2ccc(N3CCNC3=O)cc2)c1C	17	5	63	32	Active	Active
30	33	Cc1ccccc1OS(=O)(=O)c1ccc(N2CCNC2=O)cc1	26	11	74	15	Active	Active
88	67	COc1ccc(OS(=O)(=O)c2ccc(N3CCNC3=O)cc2)cc1OC	45	1	80	19	Active	Active
54	42	O=C1NCCN1c1ccc(S(=O)(=O)Oc2cccc(F)c2)cc1	31	7	84	9	Active	Active
49	34	Cc1cc(OS(=O)(=O)c2ccc(N3CCNC3=O)cc2)cc(C)c1C	15	0	99	0	Active	Active
34	29	COc1cccc(OS(=O)(=O)c2ccc(N3CCNC3=O)cc2)c1	24	1	98	1	Active	Active
600	670	Cc1cc(OS(=O)(=O)c2ccc(N3CCNC3=O)cc2)ccc1N	360	–	–	–	–	–
51	34	CCCc1cccc(OS(=O)(=O)c2ccc(N3CCNC3=O)cc2)c1	27	2	73	25	Active	Active
57	76	Cc1cccc(OS(=O)(=O)c2ccc(N3CCNC3=O)cc2)c1	54	1	99	0	Active	Active
> 1000	> 1000	O=C1NCCCN1c1ccc(S(=O)(=O)Oc2cccc(F)c2)cc1	> 1000	–	–	–	–	–
> 1000	> 1000	Cc1cccc(OS(=O)(=O)c2ccc(N3CCCNC3=O)cc2)c1	> 1000	–	–	–	–	–
180	140	Cc1cc(OS(=O)(=O)c2ccc(N3CCNC3=O)cc2)ccc1[N+](=O)[O-]	100	–	–	–	–	–
> 1000	> 1000	Cc1ccc(OS(=O)(=O)c2ccc(N3CCCNC3=O)cc2)c(C)c1	> 1000	–	–	–	–	–
> 1000	> 1000	O=C1NCCN1c1ccc(S(=O)(=O)Oc2ccc(O)cc2)cc1	> 1000	–	–	–	–	–
> 1000	> 1000	O=C1NCCN1c1ccc(S(=O)(=O)Oc2ccccc2)cc1	> 1000	–	–	–	–	–
> 1000	> 1000	Nc1ccc(OS(=O)(=O)c2ccc(N3CCNC3=O)cc2)cc1	920	–	–	–	–	–
500	430	CN(C)c1ccc(OS(=O)(=O)c2ccc(N3CCNC3=O)cc2)cc1	350	–	–	–	–	–

The remaining lines, values behind:

Structure (SMILES)	IC50 [1] [nM]	IC50 [2] [nM]	IC50 [3] [nM]	Activity [4] [%]	Activity [5] [%]	Activity [6] [%]	inhibition [7]	Activity [8]
Cc1ccccc1OS(=O)(=O)c1ccc(N2CCCNC2=O)cc1	> 1000	> 1000	> 1000	–	–	–	–	–
O=C1NCCN1c1ccc(S(=O)(=O)Oc2ccc(-n3ccnc3)cc2)cc1	> 1000	> 1000	> 1000	–	–	–	–	–
COc1cc(OS(=O)(=O)c2ccc(N3CCCNC3=O)cc2)cc(OC)c1OC	730	490	240	–	–	–	–	–
O=C1NCCN1c1ccc(S(=O)(=O)Oc2ccccn2)cc1	770	480	290	–	–	–	–	–
CCc1ccccc1OS(=O)(=O)c1ccc(N2CCCNC2=O)cc1	> 1000	> 1000	> 1000	–	–	–	–	–
O=C1NCCN1c1ccc(S(=O)(=O)Oc2cc(Cl)c(Cl)cc2Cl)cc1	30	30	31	1	99	0	Active	Active
Cc1ccc2cccc(OS(=O)(=O)c3ccc(N4CCNC4=O)cc3)c2n1	330	180	130	–	–	–	–	–
O=C1NCCCN1c1ccc(S(=O)(=O)Oc2ccc(F)cc2)cc1	> 1000	> 1000	> 1000	–	–	–	–	–
O=C(NCCCl)Nc1cccc(CCCCCO)c1	420	150	230	1	88	11	–	Active
CCC(C)c1ccc(OS(=O)(=O)c2ccc(N3CCNC3=O)cc2)cc1 (stereo not drawn)	920	780	830	–	–	–	–	–
CCCOc1ccc(OS(=O)(=O)c2ccc(N3CCNC3=O)cc2)cc1	140	110	96	0	94	6	Active	Active
O=C1NCCN1c1ccc(S(=O)(=O)Oc2cc(F)c(F)c(F)c2)cc1	91	73	43	4	65	31	Active	Active
COc1ccccc1OS(=O)(=O)c1ccc(N2CCNC2=O)cc1	220	180	130	–	–	–	–	–
CC(C)(C)[Si](C)(C)Oc1ccc(OS(=O)(=O)c2ccc(N3CCNC3=O)cc2)cc1	> 1000	> 1000	> 1000	–	–	–	–	–
COc1cccc(OS(=O)(=O)c2ccc(N3CCCNC3=O)cc2)c1	> 1000	> 1000	> 1000	–	–	–	–	–
O=C1NCCCN1c1ccc(S(=O)(=O)Oc2cc(Cl)c(Cl)cc2Cl)cc1	> 1000	> 1000	> 1000	–	–	–	–	–
O=C1NCCN1c1ccc(S(=O)(=O)Oc2ccccc2F)cc1	61	51	34	18	48	34	Active	Active
O=C1NCCN1c1ccc(S(=O)(=O)Oc2c(F)c(F)c(F)c(F)c2F)cc1	320	340	220	–	–	–	–	–
CCCc1ccccc1OS(=O)(=O)c1ccc(N2CCCNC2=O)cc1	> 1000	> 1000	> 1000	–	–	–	–	–
O=C1NCCN1c1ccc(S(=O)(=O)Oc2c(Cl)cc(Cl)cc2Cl)cc1	170	110	120	–	–	–	–	–
CCCCOc1ccc(OS(=O)(=O)c2ccc(N3CCNC3=O)cc2)cc1	890	540	530	–	–	–	–	–
O=C1NCCCN1c1ccc(S(=O)(=O)Oc2c(Cl)cc(Cl)cc2Cl)cc1	> 1000	> 1000	> 1000	–	–	–	–	–
O=C1NCCCN1c1ccc(S(=O)(=O)Oc2ccc(Cl)cc2)cc1	> 1000	> 1000	> 1000	–	–	–	–	–
